Experimental data published in the M2OR odorant receptor database.

Columns and labels:
Conditions in all cases: stereoisomer not certain
[1] = target: T1, OR13H1 (Homo sapiens) (UniProt Q8NG92)
T1 sequence (whole entry): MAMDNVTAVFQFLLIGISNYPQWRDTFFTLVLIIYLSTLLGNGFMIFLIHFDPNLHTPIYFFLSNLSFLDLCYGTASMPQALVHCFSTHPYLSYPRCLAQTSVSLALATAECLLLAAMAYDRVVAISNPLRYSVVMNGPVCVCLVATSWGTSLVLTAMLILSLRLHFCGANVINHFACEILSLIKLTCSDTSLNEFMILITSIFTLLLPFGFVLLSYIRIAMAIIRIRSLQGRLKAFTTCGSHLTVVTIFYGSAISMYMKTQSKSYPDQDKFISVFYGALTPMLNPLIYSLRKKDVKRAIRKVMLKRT
Method in brief: (§1)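 Values were gathered from published papers (main text and supplementary material), with extra details requested from the original authors when needed, and checked for typos and inconsistencies. Each receptor–molecule pair is called responsive (active) if the original authors judged the measured signal statistically different from baseline, and non-responsive (inactive) otherwise. Assay methods varied by source, often transient mammalian cell-line luciferase assays. Recorded details include cell line, G-protein, co-transfected protein and tags.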

[2] = target: T2, OR13J1 (Homo sapiens) (UniProt Q8NGT2)
T2 sequence (whole entry): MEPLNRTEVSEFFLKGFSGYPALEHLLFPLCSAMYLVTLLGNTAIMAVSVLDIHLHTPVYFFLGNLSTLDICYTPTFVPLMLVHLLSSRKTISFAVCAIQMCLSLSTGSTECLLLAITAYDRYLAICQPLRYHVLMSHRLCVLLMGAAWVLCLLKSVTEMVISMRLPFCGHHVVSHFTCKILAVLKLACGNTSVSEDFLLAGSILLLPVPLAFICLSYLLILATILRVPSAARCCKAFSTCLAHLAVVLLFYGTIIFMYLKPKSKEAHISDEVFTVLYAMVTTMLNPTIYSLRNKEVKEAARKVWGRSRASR
Method in brief: as §1

[3] = target: T3, OR14A16 (Homo sapiens) (UniProt Q8NHC5)
T3 sequence (whole entry): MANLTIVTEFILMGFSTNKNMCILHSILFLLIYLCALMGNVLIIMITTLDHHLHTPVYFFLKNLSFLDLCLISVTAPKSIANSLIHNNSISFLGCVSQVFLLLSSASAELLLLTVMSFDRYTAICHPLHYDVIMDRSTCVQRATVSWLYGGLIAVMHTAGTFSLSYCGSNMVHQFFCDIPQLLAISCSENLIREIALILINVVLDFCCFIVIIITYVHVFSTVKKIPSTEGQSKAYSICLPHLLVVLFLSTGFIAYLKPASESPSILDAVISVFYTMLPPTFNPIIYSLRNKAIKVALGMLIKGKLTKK
Method in brief: as §1

[4] = target: T4, OR14A2 (Homo sapiens) (UniProt Q96R54)
T4 sequence (whole entry): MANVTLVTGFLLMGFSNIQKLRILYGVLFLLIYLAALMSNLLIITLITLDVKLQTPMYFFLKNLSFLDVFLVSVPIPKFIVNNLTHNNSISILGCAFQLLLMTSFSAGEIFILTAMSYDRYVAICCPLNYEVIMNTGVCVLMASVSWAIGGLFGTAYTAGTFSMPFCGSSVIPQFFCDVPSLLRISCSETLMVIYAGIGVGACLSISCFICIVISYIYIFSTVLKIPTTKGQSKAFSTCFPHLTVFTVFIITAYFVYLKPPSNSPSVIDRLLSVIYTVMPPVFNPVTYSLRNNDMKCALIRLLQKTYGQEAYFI
Method in brief: as §1

[5] = target: T5, OR14C36 (Homo sapiens) (UniProt Q8NHC7)
T5 sequence (whole entry): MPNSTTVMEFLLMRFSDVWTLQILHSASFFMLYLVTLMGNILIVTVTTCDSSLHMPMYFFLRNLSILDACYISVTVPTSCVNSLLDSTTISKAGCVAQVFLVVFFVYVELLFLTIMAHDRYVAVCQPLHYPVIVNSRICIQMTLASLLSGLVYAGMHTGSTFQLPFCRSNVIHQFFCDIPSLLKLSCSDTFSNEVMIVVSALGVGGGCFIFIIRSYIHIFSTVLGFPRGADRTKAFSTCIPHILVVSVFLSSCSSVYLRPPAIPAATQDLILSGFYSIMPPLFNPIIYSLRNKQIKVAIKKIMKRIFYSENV
Method in brief: as §1

[6] = target: T6, OR14I1 (Homo sapiens) (UniProt A6ND48)
T6 sequence (whole entry): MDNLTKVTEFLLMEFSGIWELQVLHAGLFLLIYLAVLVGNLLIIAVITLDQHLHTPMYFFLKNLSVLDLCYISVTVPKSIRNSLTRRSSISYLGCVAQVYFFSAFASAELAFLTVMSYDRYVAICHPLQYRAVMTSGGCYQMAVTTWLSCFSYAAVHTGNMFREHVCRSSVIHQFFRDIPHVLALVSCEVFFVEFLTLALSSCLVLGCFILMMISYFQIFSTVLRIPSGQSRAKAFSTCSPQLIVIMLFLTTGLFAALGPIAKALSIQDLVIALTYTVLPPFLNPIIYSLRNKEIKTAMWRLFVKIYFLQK
Method in brief: as §1

[7] = target: T7, OR14J1 (Homo sapiens) (UniProt Q9UGF5)
T7 sequence (whole entry): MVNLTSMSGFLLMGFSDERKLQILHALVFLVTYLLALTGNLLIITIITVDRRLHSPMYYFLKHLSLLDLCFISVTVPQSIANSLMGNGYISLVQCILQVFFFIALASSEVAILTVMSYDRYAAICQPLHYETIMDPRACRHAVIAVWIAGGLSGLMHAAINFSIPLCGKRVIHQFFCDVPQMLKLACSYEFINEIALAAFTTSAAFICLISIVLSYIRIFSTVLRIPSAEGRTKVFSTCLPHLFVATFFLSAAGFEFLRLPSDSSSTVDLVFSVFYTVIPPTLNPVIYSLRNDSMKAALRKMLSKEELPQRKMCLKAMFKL
Method in brief: as §1

[8] = target: T8, OR14K1 (Homo sapiens) (UniProt Q8NGZ2)
T8 sequence (whole entry): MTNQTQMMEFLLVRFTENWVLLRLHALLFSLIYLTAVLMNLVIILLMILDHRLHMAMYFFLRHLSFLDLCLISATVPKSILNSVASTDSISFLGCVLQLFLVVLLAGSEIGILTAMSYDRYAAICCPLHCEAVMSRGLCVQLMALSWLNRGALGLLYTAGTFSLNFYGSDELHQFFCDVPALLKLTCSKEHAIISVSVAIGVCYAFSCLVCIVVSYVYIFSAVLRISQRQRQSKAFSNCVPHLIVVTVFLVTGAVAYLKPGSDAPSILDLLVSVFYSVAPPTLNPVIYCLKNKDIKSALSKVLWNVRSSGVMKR
Method in brief: as §1

[9] = target: T9, OR1A1 (Homo sapiens) (UniProt Q9P1Q5)
T9 sequence (whole entry): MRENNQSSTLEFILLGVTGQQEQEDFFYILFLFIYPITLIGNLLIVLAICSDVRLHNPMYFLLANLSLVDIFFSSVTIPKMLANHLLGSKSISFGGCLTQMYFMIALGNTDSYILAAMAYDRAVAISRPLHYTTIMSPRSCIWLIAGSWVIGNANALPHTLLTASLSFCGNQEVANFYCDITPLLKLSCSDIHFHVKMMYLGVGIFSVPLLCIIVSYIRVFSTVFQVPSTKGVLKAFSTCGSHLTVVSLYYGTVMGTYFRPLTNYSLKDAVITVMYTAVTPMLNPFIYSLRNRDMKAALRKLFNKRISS
Method in brief: as §1

[10] = system: OR1A1 A154T N155S
Method in brief: as §1

Measured: odorant receptor agonist call

CC1=C(O)C(=O)OC1C (configuration not stated)
inactive: [1] | [2] | [3] | [4] | [5] | [6] | [7] | [8] | [9]

CC(=O)c1c(C)c([N+](=O)[O-])c(C(C)(C)C)c([N+](=O)[O-])c1C
inactive: [1] | [2] | [3] | [4] | [5] | [6] | [7] | [8] | [9]

SCc1cccs1
inactive: [9]

CCCCCC(=O)C(C)C(C)=O (configuration not stated)
active: [9]
inactive: [1] | [2] | [3] | [4] | [5] | [6] | [7] | [8]

CCCCCCC(=O)[O-].[H+]
inactive: [9]

CCc1ccc(O)c(OC)c1
inactive: [9]

CCCCC(S)C(C)CO (configuration not stated)
inactive: [1] | [2] | [3] | [4] | [5] | [6] | [7] | [8] | [9]

C=C(C)C1CC=C(C)C(O)C1 (configuration not stated)
active: [9]

CCCCCCCC(C)=O
active: [9]

CCCCCC=O
inactive: [9]

COc1cc(C(=O)O)ccc1O
inactive: [9]

Cc1cnc(C)c(C)n1
inactive: [1] | [2] | [3] | [4] | [5] | [6] | [7] | [8] | [9]

CCCCCCC(C)=O
active: [9]

CC1=C(O)C(=O)C(C)O1 (configuration not stated)
inactive: [1] | [2] | [3] | [4] | [5] | [6] | [7] | [8] | [9]

CCCC(S)CCOC(C)=O (configuration not stated)
active: [9]
inactive: [1] | [2] | [3] | [4] | [5] | [6] | [7] | [8]

CC(=O)OCC=C(C)C
inactive: [9]

CCC(C(=O)O)c1ccccc1 (configuration not stated)
inactive: [9]

CC1=NC(C)C(C)S1 (configuration not stated)
inactive: [1] | [2] | [3] | [4] | [5] | [6] | [7] | [8] | [9]

CCC(S)C(C)CO (configuration not stated)
inactive: [1] | [2] | [3] | [4] | [5] | [6] | [7] | [8] | [9]

CC(CO)CS (configuration not stated)
inactive: [1] | [2] | [3] | [4] | [5] | [6] | [8] | [9]
active: [7]

Cc1cnccn1
inactive: [9]

CCCCCc1ccccn1
active: [9]

CCCC1CCCC(=O)O1 (configuration not stated)
inactive: [9]

COc1ccccc1
inactive: [9]

CCC=CCCC=O
inactive: [9]

CC1CCCCCCCCCCCCC(=O)C1 (configuration not stated)
active: [9]
inactive: [1] | [2] | [3] | [4] | [5] | [6] | [7] | [8]

Cc1nccnc1C
inactive: [9]

CC(C)CO
inactive: [9]

CCC1OC(C)=C(O)C1=O (configuration not stated)
inactive: [1] | [2] | [3] | [4] | [5] | [6] | [7] | [8] | [9]

CCCCCCC=CCCC=O
inactive: [1] | [2] | [3] | [4] | [5] | [6] | [7] | [8] | [9]

CC(=O)c1ccccc1N
inactive: [9]

c1ccccc1
inactive: [9]

CSCSC
inactive: [9]

CCC1OC(=O)C(O)=C1C (configuration not stated)
inactive: [1] | [2] | [3] | [4] | [5] | [6] | [7] | [8] | [9]

CCC(=O)C(=O)CC
inactive: [9]

CCCCCC(S)C(C)CO (configuration not stated)
inactive: [1] | [2] | [3] | [4] | [5] | [6] | [7] | [8] | [9]

CC(C)=CCCC(C)CCO (configuration not stated)
active: [10]
